Experimental data of several laboratories.
Protocols differ between the studies behind these lines.
Target: Serine/threonine-protein kinase 26 (STK26, Homo sapiens, UniProt Q9P289)

COc1cccc2c(NCc3ccccc3)nc(-n3c(N)nc4ccccc43)nc12
inhibition (target engagement in cells, inhibitor, chemoproteomics; 20 mM): 31.1%

CC(C)(C)C(=O)c1sc(NC2CCCCC2)nc1N
remaining activity (enzyme activity, inhibitor; 10 µM): 90%

Nc1ncnc2occ(-c3ccc(NC(=O)Nc4cc(C(F)(F)F)ccc4F)cc3)c12
remaining signal (cell-free assay, inhibitor; 20 µM): 2.6%

Cc1cnc(NC2CCOCC2)nc1-n1cnc(C(=O)NC(CN)c2cc(F)cc(Cl)c2)c1 (stereo not drawn)
remaining activity (enzyme activity, inhibitor, radiometric; 1 µM): 109%

C[C@H](c1ccc(F)cc1)N(Cc1cccc(C(=O)O)c1)C(=O)c1cnc2ccccc2c1
remaining binding (cell-free assay, competition with immobilised ligand; 1 µM): 79%

COc1cc(-c2cc(-c3ccc(N4CCNCC4)cc3)cnc2N)cc(OC)c1OC
inhibition (enzyme activity, inhibitor; 1 µM): 1%

COc1cc(Nc2cnc(C#N)c(O[C@H](C)CN(C)C)n2)ncc1-c1cnn(C)c1
remaining activity (enzyme activity, inhibitor, radiometric; 10 µM): 42%

N#CCCc1ccc2c(c1)-c1[nH]c3ccc([N+](=O)[O-])cc3c1CC(=O)N2
remaining signal (cell-free assay; 0.5 µM): 65.1%

FC(F)(F)Oc1cccc(-c2cnc3ccc(-c4ccncc4)nn23)c1
activity vs control (enzyme activity, inhibitor, radiometric; 5 µM): 87%

N#CC1(c2ccccn2)CCN(Cc2cc(C(=O)N3CCCC3)c(=O)n3ccccc23)CC1
remaining binding (cell-free assay, competition with immobilised ligand; 1 µM): 100%

O=C1Nc2ccc(Cl)cc2C1=Cc1cc(Cl)c(O)c(Cl)c1
remaining signal (cell-free assay; 0.5 µM): 101%

COc1cc2ncnc(Nc3ccc(Oc4ccccc4)c(C)c3C)c2cc1OC
inhibition (enzyme activity, inhibitor; 1 µM): 21%

O=C(Nc1cnn(-c2csc(C(=O)NC3COC3)c2)c1)Nc1ccccc1Cl
remaining activity (enzyme activity, inhibitor; 5 µM): 98.3%

Cc1cnn2ncc(-c3ccnc(N(C)C)n3)c2c1
remaining signal (cell-free assay; 1 µM): 98%

COc1cc(Cl)c(C(=O)N[C@@H](CN[C@H]2CC[C@@H](N)CC2)Cc2ccc(C#N)cc2)cc1-c1ccc(CN[C@H](C)c2ccc(C)cc2)o1
remaining activity (enzyme activity, inhibitor; 1 µM): 94%

CC1CCCN1c1nccc(-c2cnn3ncccc23)n1 (stereo not drawn)
remaining signal (cell-free assay; 1 µM): 100%

N#CC1c2c([nH]c3c(Cl)c(Cl)ccc23)C(=O)NC12CCCCC2 (racemic)
ΔTm (thermal stability, DSF; 10 µM): 0.1 °C

CC(=O)N1CCC(c2ccc(C(=O)NC(=N)N)cc2C(F)(F)F)CC1
remaining binding (cell-free assay, competition with immobilised ligand; 1 µM): 97%

CN(C)C1CCN(CC#Cc2nn(C3CCCC3)c3nc(NCc4ccccc4)ncc23)C1 (stereo not drawn)
inhibition (enzyme activity, inhibitor, FRET; 1 µM): 20%

CS(=O)(=O)c1cc(C2(NC(=O)c3cncc4c3cnn4-c3ccc(F)cc3)CC2)ccn1
remaining binding (cell-free assay, competition with immobilised ligand; 1 µM): 97%

COc1cc(-c2cc(-c3ccc(N4CCNCC4)cc3)cnc2C)cc(OC)c1OC
inhibition (enzyme activity, inhibitor; 0.1 µM): 9%

Oc1cccc(-c2nc(N3CCOCC3)c3oc4ncccc4c3n2)c1
remaining activity (enzyme activity, inhibitor; 10 µM): 114%

COc1cc(/C=C/C(=O)CC(=O)/C=C/c2ccc(O)c(OC)c2)ccc1O
activity vs control (enzyme activity, inhibitor; 1 µM): 75%

O=C1NC(c2ccccn2)Sc2ccccc21 (stereo not drawn)
remaining binding (cell-free assay, competition with immobilised ligand; 1 µM): 80%

Cn1c2c(Cl)c(Cl)ccc2c2cc(N)[nH]c(=O)c21
ΔTm (thermal stability, DSF; 10 µM): 1.5 °C

CC(C)(C)c1nc(-c2cccc(NS(=O)(=O)c3c(F)cccc3F)c2F)c(-c2ccnc(N)n2)s1
remaining activity (enzyme activity, inhibitor, radiometric; 1 µM): 103%

CS(=O)(=O)N1CCCC(NC(=O)[C@H](CCC2CCCCC2)NC(=O)c2ccc(CNc3ncnc4c3nnn4-c3ccccc3)cc2)C1 (stereo partly drawn)
remaining binding (cell-free assay, competition with immobilised ligand; 0.1 µM): 92%

COc1ccnn2ncc(-c3ccnc(N(C)C)n3)c12
remaining signal (cell-free assay; 1 µM): 86%

CN1CC(Oc2cnc(C#N)cc2-c2ccn3nc(NC(=O)C4CC4)cc3c2)C1
inhibition (enzyme activity, inhibitor; 1 µM): -9%

c1ccc(N2CCN(Cc3nc4ccccc4[nH]3)CC2)nc1
remaining binding (binding, competition with immobilised ligand; 1 µM): 100%

CN(CCCC(F)(F)F)c1nccc(-c2cnn3ncccc23)n1
remaining signal (cell-free assay; 1 µM): 100%

Cn1c2c(Cl)c(Cl)ccc2c2cc[nH]c(=O)c21
ΔTm (thermal stability, DSF; 10 µM): 1.5 °C

Nc1nc(Nc2ccccc2)sc1C(=O)c1c(F)cccc1F
remaining activity (enzyme activity, inhibitor; 10 µM): 57%

Cc1cc(NC(=O)c2cccc3cc(-c4cccc5[nH]nc(N)c45)ccc23)ccc1F
activity vs control (enzyme activity, inhibitor; 0.1 µM): 107%

Cn1c2c(c3ccccc31)C(C#N)C(C)(C)NC2=O (stereo not drawn)
ΔTm (thermal stability, DSF; 10 µM): 1.9 °C

CN(c1nccc(-c2cnn3ncccc23)n1)C1CC1
remaining signal (cell-free assay; 1 µM): 100%

O=C(NS(=O)(=O)c1ccc(NCC2CCOCC2)c([N+](=O)[O-])c1)c1ccc(N2CCN(Cc3ccc(C(F)(F)F)cc3-c3ccc(Cl)cc3)CC2)cc1Oc1cnc2[nH]ccc2c1
remaining binding (cell-free assay, competition with immobilised ligand; 1 µM): 72%

N[C@H]1CCN(c2nccc(-c3cnn4ncccc34)n2)C1
remaining signal (cell-free assay; 1 µM): 71%

Cn1c(=O)n(-c2ccc(C(C)(C)C#N)cc2)c2c3cc(-c4cnc5ccccc5c4)ccc3ncc21
remaining activity (enzyme activity, inhibitor; 10 µM): 100%
